In ChEMBL document CHEMBL1649115, “Enhanced susceptibility to antifungal oligopeptides in yeast strains overexpressing ABC multidrug efflux pumps” (Antimicrob Agents Chemother, 2008):
In brackets after ≈: the same amount, converted by molar mass. Residues, ends and D or L forms follow the SMILES beside them. *: point of attachment. Ethyl(2-NH2) = NCC*

Experiments:
Saccharomyces cerevisiae [1] = assay: Antifungal activity against wild type Saccharomyces cerevisiae ATCC 9763 in YNPG medium containing 1 mg/ml […] after 24 hrs by microdilution method; format: functional; conditions: ATCC 9763, 24 h
Saccharomyces cerevisiae [2] = assay: Antifungal activity against Saccharomyces cerevisiae AD12345678 in YNPG medium containing 1 mg/ml […] after 24 hrs by microdilution method; format: functional; conditions: AD12345678, 24 h
Saccharomyces cerevisiae [3] = assay: Antifungal activity against Saccharomyces cerevisiae ADCDR1 expressing Candida albicans CDR1 efflux pump in YNPG medium containing 1 mg/ml […] after 24 hrs by microdilution method; format: functional; conditions: ADCDR1, 24 h
Saccharomyces cerevisiae [4] = assay: Antifungal activity against Saccharomyces cerevisiae ADCDR2 expressing Candida albicans CDR2 efflux pump in YNPG medium containing 1 mg/ml […] after 24 hrs by microdilution method; format: functional; conditions: ADCDR2, 24 h
Saccharomyces cerevisiae [5] = assay: Antifungal activity against Saccharomyces cerevisiae ADMDR1 expressing Candida albicans MDR1 efflux pump in YNPG medium containing 1 mg/ml […] after 24 hrs by microdilution method; format: functional; conditions: ADMDR1, 24 h
Candida albicans [6] = assay: Antifungal activity against wild type Candida albicans 10261 in RPMI-1640 buffered medium after 24 hrs by microdilution method; format: functional; conditions: Candida albicans, 10261, 24 h; read-out: MIC
How it was run: (§1)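 C. albicans cells were grown in 2% glucose, 1% yeast extract, 1% Bacto peptone medium before testing. […] CARE-2 fingerprinting confirmed that each pair is a single strain.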

Candida albicans [7] = assay: Antifungal activity against fluconazole sensitive Candida albicans isolate Gu4 in RPMI-1640 buffered medium after 24 hrs by microdilution method; format: functional; conditions: Candida albicans, isolate Gu4, 24 h; read-out: MIC; how it was run: as §1
Candida albicans [8] = assay: Antifungal activity against fluconazole resistant Candida albicans isolate Gu5 overexpressing CDR1 and CDR2 in RPMI-1640 buffered medium after 24 hrs by microdilution method; format: functional; conditions: isolate Gu5, 24 h
How it was run: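 C. albicans cells were grown in 2% glucose, 1% yeast extract, 1% Bacto peptone medium before testing. CARE-2 fingerprinting confirmed that each pair is a single strain.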

Candida albicans [9] = assay: Antifungal activity against fluconazole sensitive Candida albicans isolate B3 in RPMI-1640 buffered medium after 24 hrs by microdilution method; format: functional; conditions: Candida albicans, isolate B3, 24 h; read-out: MIC; how it was run: as §1
Candida albicans [10] = assay: Antifungal activity against fluconazole resistant Candida albicans isolate B4 overexpressing MDR1 in RPMI-1640 buffered medium after 24 hrs by microdilution method; format: functional; conditions: Candida albicans, isolate B4, 24 h; read-out: MIC; how it was run: as §1
Saccharomyces cerevisiae [11] = assay: Drug uptake in Saccharomyces cerevisiae AD12345678 at 200 uM pretreated for 10 mins measured after 60 mins by fluorescamine staining; format: ADME, organism-based; conditions: in vivo, 1 h
Saccharomyces cerevisiae [12] = assay: Drug uptake in Saccharomyces cerevisiae ADCDR1 expressing Candida albicans CDR1 efflux pump at 200 uM pretreated for 10 mins measured after 60 mins by fluorescamine staining; format: ADME, organism-based; conditions: in vivo, 1 h
Saccharomyces cerevisiae [13] = assay: Drug uptake in Saccharomyces cerevisiae ADCDR2 expressing Candida albicans CDR2 efflux pump at 200 uM pretreated for 10 mins measured after 60 mins by fluorescamine staining; format: ADME, organism-based; conditions: in vivo, 1 h
Saccharomyces cerevisiae [14] = assay: Drug uptake in Saccharomyces cerevisiae ADMDR1 expressing Candida albicans MDR1 efflux pump at 200 uM pretreated for 10 mins measured after 60 mins by fluorescamine staining; format: ADME, organism-based; conditions: in vivo, 1 h
Saccharomyces cerevisiae [15] = assay: Antifungal activity against wild type Saccharomyces cerevisiae ATCC 9763 in YNPG-proline medium after 24 hrs by microdilution method; format: functional; conditions: ATCC 9763, 24 h
Saccharomyces cerevisiae [16] = assay: Antifungal activity against Saccharomyces cerevisiae AD12345678 in YNPG-proline medium after 24 hrs by microdilution method; format: functional; conditions: AD12345678, 24 h
Saccharomyces cerevisiae [17] = assay: Antifungal activity against Saccharomyces cerevisiae ADCDR1 expressing Candida albicans CDR1 efflux pump in YNPG-proline medium after 24 hrs by microdilution method; format: functional; conditions: ADCDR1, 24 h
Saccharomyces cerevisiae [18] = assay: Antifungal activity against Saccharomyces cerevisiae ADCDR2 expressing Candida albicans CDR2 efflux pump in YNPG-proline medium after 24 hrs by microdilution method; format: functional; conditions: ADCDR2, 24 h
Saccharomyces cerevisiae [19] = assay: Antifungal activity against Saccharomyces cerevisiae ADMDR1 expressing Candida albicans MDR1 efflux pump in YNPG-proline medium after 24 hrs by microdilution method; format: functional; conditions: ADMDR1, 24 h
Saccharomyces cerevisiae [20] = assay: Prodrug stability in wild type Saccharomyces cerevisiae ATCC 9763 assessed as compound cleavage rate measured per mg of protein; format: ADME, organism-based; conditions: in vivo
Saccharomyces cerevisiae [21] = assay: Prodrug stability in Saccharomyces cerevisiae AD12345678 assessed as compound cleavage rate measured per mg of protein; format: ADME, organism-based; conditions: in vivo
Saccharomyces cerevisiae [22] = assay: Prodrug stability in Saccharomyces cerevisiae ADCDR1 expressing Candida albicans CDR1 efflux pump assessed as compound cleavage rate measured per mg of protein; format: ADME, organism-based; conditions: in vivo
Saccharomyces cerevisiae [23] = assay: Prodrug stability in Saccharomyces cerevisiae ADCDR2 expressing Candida albicans CDR2 efflux pump assessed as compound cleavage rate measured per mg of protein; format: ADME, organism-based; conditions: in vivo
Saccharomyces cerevisiae [24] = assay: Prodrug stability in Saccharomyces cerevisiae ADMDR1 expressing Candida albicans MDR1 efflux pump assessed as compound cleavage rate measured per mg of protein; format: ADME, organism-based; conditions: in vivo
Candida albicans [25] = assay: Prodrug stability in wild type Candida albicans 10261 assessed as compound cleavage rate measured per mg of protein; format: ADME, organism-based; conditions: in vivo
Candida albicans [26] = assay: Prodrug stability in fluconazole sensitive Candida albicans isolate Gu4 assessed as compound cleavage rate measured per mg of protein; format: ADME, organism-based; conditions: in vivo
How it was run: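 Oligopeptides were incubated with cell extracts of the yeast cells, and their hydrolytic enzymes cleaved them. The amino acids released were quantified by the Cd-ninhydrin method.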

Candida albicans [27] = assay: Prodrug stability in fluconazole sensitive Candida albicans isolate B3 assessed as compound cleavage rate measured per mg of protein; format: ADME, organism-based; conditions: in vivo

Compound	MIC (Candida albicans [6])	MIC (Candida albicans [7])	MIC (Candida albicans [8])	MIC (Candida albicans [9])	MIC (Candida albicans [10])	Drug uptake (Saccharomyces cerevisiae [11])	Drug uptake (Saccharomyces cerevisiae [12])	Drug uptake (Saccharomyces cerevisiae [13])	Drug uptake (Saccharomyces cerevisiae [14])	MIC (Saccharomyces cerevisiae [15])	MIC (Saccharomyces cerevisiae [16])	MIC (Saccharomyces cerevisiae [17])	MIC (Saccharomyces cerevisiae [18])	MIC (Saccharomyces cerevisiae [19])	also measured
[N-]=[N+]=CC(=O)CC[C@H](N)C(=O)O [6-DIAZO-5-OXO-L-NORLEUCINE]	4 µg/mL (≈ 23.4 µM)	4 µg/mL (≈ 23.4 µM)	1 µg/mL (≈ 5.84 µM)	4 µg/mL (≈ 23.4 µM)	4 µg/mL (≈ 23.4 µM)	2 nmol/min/mg	2.32 nmol/min/mg	2.25 nmol/min/mg	1.98 nmol/min/mg						MIC (Saccharomyces cerevisiae [1]): 0.5 µg/mL (≈ 2.92 µM); MIC (Saccharomyces cerevisiae [2]): 0.5 µg/mL (≈ 2.92 µM); MIC (Saccharomyces cerevisiae [3]): 0.125 µg/mL (≈ 0.73 µM); MIC (Saccharomyces cerevisiae [4]): 0.25 µg/mL (≈ 1.46 µM); MIC (Saccharomyces cerevisiae [5]): 0.5 µg/mL (≈ 2.92 µM)
CC(C)C[C@H](NC(=O)[C@H](CC(C)C)NC(=O)[C@H](CC(C)C)NC(=O)[C@@H](N)COCCN)C(=O)NCC(=O)O (H-S(Ethyl(2-NH2))LLLG-OH)										256 µg/mL (≈ 470 µM)	256 µg/mL (≈ 470 µM)	128 µg/mL (≈ 235 µM)	128 µg/mL (≈ 235 µM)	256 µg/mL (≈ 470 µM)	
CCC[C@H](NC(=O)[C@@H](N)CCCCN)C(=O)N[C@@H](CNC(=O)/C=C/C(=O)OC)C(=O)O [listing 1 of 2 here]	8 µg/mL (≈ 18 µM)	4 µg/mL (≈ 9.02 µM)	1 µg/mL (≈ 2.25 µM)	8 µg/mL (≈ 18 µM)	8 µg/mL (≈ 18 µM)					32 µg/mL (≈ 72.2 µM)	32 µg/mL (≈ 72.2 µM)	4 µg/mL (≈ 9.02 µM)	8 µg/mL (≈ 18 µM)	32 µg/mL (≈ 72.2 µM)	
NC(CC(=O)NO)C(=O)O (configuration not stated)	256 µg/mL (≈ 1730 µM)	256 µg/mL (≈ 1730 µM)	128 µg/mL (≈ 864 µM)	256 µg/mL (≈ 1730 µM)	256 µg/mL (≈ 1730 µM)	1.54 nmol/min/mg	2.25 nmol/min/mg	1.69 nmol/min/mg	1.25 nmol/min/mg						MIC (Saccharomyces cerevisiae [1]): 256 µg/mL (≈ 1730 µM); MIC (Saccharomyces cerevisiae [2]): 256 µg/mL (≈ 1730 µM); MIC (Saccharomyces cerevisiae [3]): 64 µg/mL (≈ 432 µM); MIC (Saccharomyces cerevisiae [4]): 64 µg/mL (≈ 432 µM); MIC (Saccharomyces cerevisiae [5]): 128 µg/mL (≈ 864 µM)
CC(C)C[C@H](NC(=O)[C@H](CC(C)C)NC(=O)[C@@H](N)COCCN)C(=O)NCC(=O)O (H-S(Ethyl(2-NH2))LLG-OH) [listing 1 of 2 here]						0.51 nmol/min/mg	0.83 nmol/min/mg	0.96 nmol/min/mg	0.65 nmol/min/mg						Stability (Saccharomyces cerevisiae [20]): 14 nmol/min; Stability (Saccharomyces cerevisiae [21]): 14 nmol/min; Stability (Saccharomyces cerevisiae [22]): 14 nmol/min; Stability (Saccharomyces cerevisiae [23]): 14 nmol/min; Stability (Saccharomyces cerevisiae [24]): 14 nmol/min; Stability (Candida albicans [25]): 20 nmol/min; Stability (Candida albicans [26]): 20 nmol/min; Stability (Candida albicans [27]): 20 nmol/min
CCC[C@H](NC(=O)[C@@H](N)CCCCN)C(=O)N[C@@H](CNC(=O)/C=C/C(=O)OC)C(=O)O [listing 2 of 2 here]						0.79 nmol/min/mg	1.61 nmol/min/mg	1.18 nmol/min/mg	0.81 nmol/min/mg						Stability (Saccharomyces cerevisiae [20]): 14 nmol/min; Stability (Saccharomyces cerevisiae [21]): 14 nmol/min; Stability (Saccharomyces cerevisiae [22]): 14 nmol/min; Stability (Saccharomyces cerevisiae [23]): 14 nmol/min; Stability (Saccharomyces cerevisiae [24]): 14 nmol/min; Stability (Candida albicans [25]): 20 nmol/min; Stability (Candida albicans [26]): 20 nmol/min; Stability (Candida albicans [27]): 20 nmol/min
CC(C)C[C@H](NC(=O)[C@H](CC(C)C)NC(=O)[C@@H](N)COCCN)C(=O)NCC(=O)O (H-S(Ethyl(2-NH2))LLG-OH) [listing 2 of 2 here]										64 µg/mL (≈ 148 µM)	64 µg/mL (≈ 148 µM)	16 µg/mL (≈ 37.1 µM)	32 µg/mL (≈ 74.2 µM)	64 µg/mL (≈ 148 µM)	
